Laboratory results as given in the RNAGym collection of RNA variant scans (doi:10.1038/s41586-018-0170-7).

B1: tRNA (parent)
chain: GUUCCGUUGGCGUAAUGGUAACGCGUCUCCCUCCUAAGGAGAAGACUGCGGGUUCGAGUCCCGUACGGAACG

Variants of: B1
Test: yeast fitness, log relative to wild type (ln ratio); higher = fitter; tRNA-Arg(CCU), competitive growth, 37 C, 1 M NaCl
Outline: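 For each genotype, fitness is defined as the natural log of its generation number over the wild type's. The tRNA-Arg(CCU) variant library was on a HIS3 centromeric plasmid in BY4742 with the chromosomal gene removed, and pools were first grown 4 generations in SC-HIS at 30 °C and then ~6.5 generations (~26.5 h) in SC-HIS 1M NaCl at 37 °C. Generations were calculated from OD-scaled log2 output/input frequency, weighted by inverse variance across replicates, using counts from 125 bp paired-end Illumina sequencing.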

| Variant | yeast fitness (ln) |
| --- | --- |
| U2G A43C C66A A69G A70G C71U | -0.235 |
| G1A U2C G6A A43C C46U C71U | -0.0914 |
| G6A A43C C46U C66U A70U | -0.183 |
| G1A G6U C46U A69G A70G | -0.203 |
| U2C G6U A43C C46U A69G A70G C71U | -0.149 |
| G1A U2G G6U A43C C46U C66U A69G A70G | -0.365 |
| G1A G6A C27U A43C C66U A70U | -0.304 |
| G1A U2C C27U A69G A70G | -0.209 |
| G1A G6A A43C C46U A69G A70U C71U | -0.473 |
| U2G C66A A69G A70G | -0.148 |
| G6A C27U C46U C66U A69G A70U C71U | -0.302 |
| U2C A43C C66U A69G A70U C71U | -0.605 |
| G1A U2G C27U C46U | -0.0532 |
| G1A U2G G6A C27U C66A A70U | -0.129 |
| U2C C46U C66A | -0.0347 |
| U2C G6U C27U C46U C66U A70G | -0.0763 |
| U2C A43C C66A A70U | -0.0829 |
| G1A G6A C46U C66U A69G A70U C71U | -0.363 |
| G6U C27U C46U A69G C71U | -0.314 |
| G1A U2G G6U C46U C66A C71U | -0.179 |
| G1A G6U C66U A70U C71U | -0.278 |

| Variant | yeast fitness (ln) |
| --- | --- |
| G1A U2G G6U C46U C71U | -0.251 |
| U2G A43C C46U A69G A70U | -0.00112 |
| G1A U2C A43C C66U A70U C71U | -0.281 |
| G6A C27U C66U A70G | -0.0946 |
| G1A G6U C27U A70G | -0.277 |
| U2G A43C C46U C66U A70G C71U | -0.156 |
| U2G C66U A69G A70U C71U | -0.381 |
| U2C C27U A43C C46U A70G C71U | -0.00986 |
| G1A U2C G6U C46U C66U A69G A70G C71U | -0.0644 |
| G1A U2C C27U A43C C46U A69G A70U C71U | -0.215 |
| C46U A69G C71U | -0.00543 |
| G1A U2C G6A C46U A69G A70U C71U | -0.0787 |
| U2G C27U A43C C46U A70U | -0.00371 |
| G1A G6A C27U A43C | -0.204 |
| G1A U2G C27U A43C C66A C71U | -0.377 |
| U2C A43C C46U C66A A69G A70U | -0.0111 |
| G1A G6A C27U C46U A69G A70G C71U | -0.316 |
| G6U A43C C46U C66A A69G A70U C71U | -0.314 |
| G6A C27U A43C C46U A69G A70G | -0.237 |
| A69G C71U | -0.0165 |
| G1A G6A A70U | -0.0929 |

| Variant | yeast fitness (ln) |
| --- | --- |
| G1A G6A C27U C46U C71U | -0.253 |
| U2C A43C C66U A70G | -0.0636 |
| G1A G6A C27U C66U A70G C71U | -0.566 |
| G1A U2G G6U A43C C46U A69G C71U | -0.393 |
| G6U C66U | -0.0366 |
| U2G G6A C27U A43C C66U A69G A70G | -0.3 |
| G1A C27U C66U A70U C71U | -0.342 |
| G6U A43C A70U C71U | -0.287 |
| U2C G6U C27U A43C C66A A70U C71U | -0.272 |
| G1A C46U A69G | -0.238 |
| C27U A43C C66U C71U | -0.269 |
| U2G G6A A43C C46U A69G A70G | -0.169 |
| G1A U2C G6A A43C C46U | 0.0217 |
| U2G G6A C27U A43C C66A A70G | -0.195 |
| U2C A43C C46U C66A A70U | -0.0333 |
| U2G G6U A43C C66A | -0.122 |
| U2G G6A C27U A43C C66A A69G C71U | -0.379 |
| U2C G6A C27U A43C C66U C71U | -0.148 |
| U2G G6U C27U C46U C66A A70G | -0.376 |
| U2G G6U A43C C46U C66A A69G A70U C71U | -0.313 |
| C27U C66A A69G C71U | -0.184 |

| Variant | yeast fitness (ln) |
| --- | --- |
| C46U A70G C71U | -0.0663 |
| G1A U2G C27U A43C C66A A70G C71U | -0.317 |
| C27U C66U A69G C71U | -0.313 |
| U2G G6U A43C C46U C71U | -0.198 |
| G1A U2G G6A C66A A69G A70G C71U | -0.257 |
| G1A U2G G6U C27U C66A A69G A70U C71U | -0.404 |
| G1A U2G C27U A43C C66A A69G A70G C71U | -0.472 |
| G1A U2G C27U A43C A69G C71U | -0.37 |
| G1A U2C G6U A43C C46U C66A A70U C71U | -0.425 |
| U2G G6A C27U C46U C66U A70U | -0.01 |
| G1A U2C G6A A43C C66U A70U | -0.083 |
| U2G G6U C27U A43C C46U A70U | -0.156 |
| G1A G6A A43C C46U C66U A69G A70G | -0.184 |
| G1A U2C C27U C66U A70G | -0.0715 |
| G1A U2C G6A C27U A43C C46U | -0.0401 |
| C46U C66A A70U C71U | -0.022 |
| U2C G6U C27U C66U A69G A70G C71U | -0.288 |
| U2C G6U C27U A70U | -0.153 |
| U2C G6U A43C C46U C66A A69G A70G C71U | -0.00753 |
| U2C G6U A43C C71U | -0.117 |
